For data set [1], the system named is NHDF. Briefly: Inhibition of retrograde transport in NHDF cells assessed as displacement of STX5 from golgi apparatus at 10 uM by immunofluorescence analysis. The data set is classed as functional, cell-based. Particulars: Homo sapiens. The procedure, abridged: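 HDFs exposed to 10 µM compound or DMSO vehicle, fixed in 2% paraformaldehyde for 15 min at room temperature. Blocked in PBS with 10% human serum, 0.5% Tween-20 and 5% glycine, permeabilized with 0.1% Triton X-100. Stained for STX5 and for the Golgi marker p115, DAPI mounting, imaged by confocal microscopy.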

Data set [2] deals with Human betaherpesvirus 5. The data set is described as follows: Antiviral activity against HCMV infected in human ARPE-19 cells at 7.5 uM measured after 3 days post infection. Format: functional, cell-based. The procedure, abridged: (§1)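 ARPE-19 cells infected with GFP-expressing HCMV and treated with compound at 7.5 µM. Images taken 3 and 6 days post infection, and area of infection calculated from GFP signal. Average of 3 distinct experiments.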

The test system of data set [3] is Human betaherpesvirus 5. The data set is described as follows: Antiviral activity against HCMV infected in human ARPE-19 cells at 7.5 uM measured after 6 days post infection. Format: functional, cell-based. A digest of the protocol:
as §1

Data set [4] deals with NHDF. Briefly: Cytotoxicity in human NHDF cells assessed as cell viability at 10 uM incubated for 96 hrs by CellTiter-Glo Luminescent assay. Format: cell-based. The procedure, abridged:
(§2)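 Cells in 96-well plates exposed to DMSO or compound at 100 nM or 10 µM for 96 h. Medium then replaced with fresh medium. XTT read as absorbance after 2 h at 37°C with activating reagent; CellTiter-Glo (ATP) read as luminescence. Average of three independent experiments.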

For data set [5], the system named is ARPE-19. The data set is described as follows: Cytotoxicity in human ARPE-19 cells assessed as cell viability at 10 uM incubated for 96 hrs by CellTiter-Glo Luminescent assay. The data set is classed as cell-based. Particulars: arpe-19, 96 h. The procedure, abridged: as §2
For orientation: In ATP-based viability assays light output follows the ATP content of the culture.

Data set [6] relates to Vero. Briefly: Cytotoxicity in African green monkey VERO cells assessed as cell viability at 10 uM incubated for 96 hrs by CellTiter-Glo Luminescent assay. The data set is classed as cell-based. The settings on record: chlorocebus sabaeus, dose […]. A digest of the protocol:
as §2

Data set [7] in a line: Cytotoxicity in mouse BALB/3T3 clone A31 cells assessed as cell viability at 10 uM incubated for 96 hrs by CellTiter-Glo Luminescent assay. Format: cell-based. The settings on record: balb/3t3 clone a31, 96 h. The procedure, abridged:
as §2

Data set [8] has as its system NHDF. The data set is described as follows: Cytotoxicity in human NHDF cells assessed as cell viability at 10 uM incubated for 96 hrs by XTT Assay. The data set is classed as cell-based. A digest of the protocol: as §2
(Tetrazolium assays rely on reduction of a dye to a coloured formazan, in cell work by metabolically active cells.)

Data set [9] concerns ARPE-19. Briefly: Cytotoxicity in human ARPE-19 cells assessed as cell viability at 10 uM incubated for 96 hrs by XTT Assay. Format: cell-based. The settings on record: arpe-19, 96 h. The procedure, abridged: as §2
Data set [10] has as its system Vero. The data set is described as follows: Cytotoxicity in African green monkey VERO cells assessed as cell viability at 10 uM incubated for 96 hrs by XTT Assay. Format: cell-based. The settings on record: chlorocebus sabaeus. The procedure, abridged:
as §2

Data set [11] is described as follows: Cytotoxicity in mouse BALB/3T3 clone A31 cells assessed as cell viability at 10 uM incubated for 96 hrs by XTT Assay. The data set is classed as cell-based. Particulars: balb/3t3 clone a31, 96 h. The procedure, abridged: as §2
Data set [12] relates to BALB/3T3 clone A31. The data set is described as follows: Antiviral activity against mouse polyomavirus A2 strain infected in BALB.3T3 clone A31 cells assessed as viral RNA at 100 nM to 10 uM measured after 24 hpi by RT-PCR analysis. Format: functional, cell-based. The settings on record: Murine polyomavirus, dose microM 0.1-10. The procedure, abridged: (§3)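 A31 cells in 10% FBS DMEM infected with MuPyV A2 at MOI 1 for 1.5 h at 37°C. Cells washed twice, then exposed to compound (100 nM, 1.0 µM or 10 µM) for 24 h. Total RNA extracted and 2 µg converted to cDNA. LT mRNA measured by qPCR, normalized to TBP and to untreated cells. Two independent experiments, n=4 per condition, mean ± SD, 2-way ANOVA.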

The subject of data set [13] is NHDF. The data set is described as follows: Cytotoxicity in human NHDF cells assessed as cell viability at 100 nM incubated for 96 hrs by CellTiter-Glo Luminescent assay. Format: cell-based. The settings on record: 0.1 µM. The procedure, abridged:
as §2

For data set [14], the system named is ARPE-19. The data set is described as follows: Cytotoxicity in human ARPE-19 cells assessed as cell viability at 100 nM incubated for 96 hrs by CellTiter-Glo Luminescent assay. Format: cell-based. Particulars: arpe-19, 96 h, 0.1 µM. The procedure, abridged:
as §2

The test system of data set [15] is Vero. The data set is described as follows: Cytotoxicity in African green monkey VERO cells assessed as cell viability at 100 nM incubated for 96 hrs by CellTiter-Glo Luminescent assay. The data set is classed as cell-based. Particulars: chlorocebus sabaeus, 0.1 µM. The procedure, abridged:
as §2

A short description of data set [16]: Cytotoxicity in mouse BALB/3T3 clone A31 cells assessed as cell viability at 100 nM incubated for 96 hrs by CellTiter-Glo Luminescent assay. Particulars: balb/3t3 clone a31, 96 h, 0.1 µM. The data set is classed as cell-based. A digest of the protocol: as §2
Data set [17] relates to NHDF. Briefly: Cytotoxicity in human NHDF cells assessed as cell viability at 100 nM incubated for 96 hrs by XTT Assay. The data set is classed as cell-based. The settings on record: 0.1 µM. A digest of the protocol:
as §2

For data set [18], the system named is ARPE-19. Briefly: Cytotoxicity in human ARPE-19 cells assessed as cell viability at 100 nM incubated for 96 hrs by XTT Assay. The settings on record: arpe-19, 96 h, 0.1 µM. The data set is classed as cell-based. A digest of the protocol: as §2
Data set [19] deals with Vero. Briefly: Cytotoxicity in African green monkey VERO cells assessed as cell viability at 100 nM incubated for 96 hrs by XTT Assay. Format: cell-based. The settings on record: chlorocebus sabaeus, 0.1 µM. The procedure, abridged:
as §2

Data set [20] can be described thus: Cytotoxicity in mouse BALB/3T3 clone A31 cells assessed as cell viability at 100 nM incubated for 96 hrs by XTT Assay. Format: cell-based. Particulars: balb/3t3 clone a31, 96 h, 0.1 µM. A digest of the protocol:
as §2

The subject of data set [21] is Human betaherpesvirus 5. Briefly: Antiviral activity against HCMV TB40/E infected in human assessed as reduction in infectious virus titer at 10 uM compound added 2 hpi and measured after 96 hpi by inverted microscopic analysis.
In data set [22] the test system is Human betaherpesvirus 5. Briefly: Antiviral activity against HCMV TB40/E infected in human NHDF cells assessed as reduction in infectious virus titer compound added 2 hpi and measured after 96 hpi by inverted microscopic analysis. The settings on record: Human betaherpesvirus 5, TB40/E.
Data set [23] concerns BALB/3T3 clone A31. Briefly: Antiviral activity against mouse polyomavirus A2 strain infected in BALB.3T3 clone A31 cells assessed as viral RNA at 100 nM measured after 24 hpi by RT-PCR analysis. Format: functional, cell-based. Particulars: Murine polyomavirus. The procedure, abridged: as §3
Data set [24] relates to BALB/3T3 clone A31. Briefly: Antiviral activity against mouse polyomavirus A2 strain infected in BALB.3T3 clone A31 cells assessed as viral RNA at 1 to 10 uM measured after 24 hpi by RT-PCR analysis. The data set is classed as functional, cell-based. The settings on record: Murine polyomavirus. The procedure, abridged: as §3

The source made the active and inactive calls. The rule behind the calls is not given here.

What is called IC50 is the point on the concentration scale where inhibition reaches its midpoint.

Regarding `Cc1nc(-c2ccc(C3N(C)c4ccc([N+](=O)[O-])cc4C(=O)N3c3ccccc3)s2)cs1` (stereo not drawn), the “STX5 displacement from Golgi (active/inactive call)” value in [1] was “Active”. Further, the outcome in data set [2], in data set [3], in [12] and in data set [21] was Active. For the same molecule, the Activity entry in data set [4], in data set [5], in data set [6], in data set [7], in data set [8] and in data set [9] was “Toxic” throughout. In addition, the Activity entry in [10] is listed as “Toxic”; in data set [11], “Toxic”; in data set [13], “Non-Toxic”; in [14], “Non-Toxic”; in data set [15], “Non-Toxic”; in data set [16], “Non-Toxic”. Moreover, the Activity entry in [17], in data set [18], in [19] and in data set [20] was “Non-Toxic” each time. Further, the IC50 in data set [22] was 21.3 nM.
Turning to `Cc1nc(-c2ccc(C3Nc4ccc([N+](=O)[O-])cc4C(=O)N3c3ccccc3)s2)cs1` (stereo not drawn), in data set [1], the “STX5 displacement from Golgi (active/inactive call)” value was “Active”. The result in data set [2], in data set [3], in data set [24] and in [21] was Active. Further, the Activity result in data set [4], in data set [5], in [6], in data set [7], in data set [8] and in data set [9] was “Toxic” in each case. Moreover, the Activity entry in data set [10] is “Toxic”; in data set [11] it was “Toxic”; in data set [13], “Non-Toxic”; in data set [14], “Non-Toxic”; in data set [15] it was “Non-Toxic”; in [16], “Non-Toxic”. Also, the Activity entry in [17], in data set [18], in data set [19] and in data set [20] was “Non-Toxic” in each case. Further, the result in [23] was inactive. The IC50 in data set [22] turned out to be 90.5 nM.
With `Cc1nc(-c2ccc(C3N(C)c4ccc(C#N)cc4C(=O)N3c3ccccc3)s2)cs1` (stereo not drawn), in [1], the “STX5 displacement from Golgi (active/inactive call)” value was “Active”. The outcome in data set [2], in data set [3], in [12] and in [21] was Active. Besides, the Activity entry is recorded as “Toxic” in [4]; “Toxic” in data set [5]; “Toxic” in data set [6]; “Toxic” in data set [7]; “Non-Toxic” in data set [13]; “Non-Toxic” in [14]. The Activity result in data set [15], in [16], in [17], in data set [18], in data set [19] and in [20] was “Non-Toxic” in each case. Further, the IC50 in [22] is 34.1 nM.
Turning to `Cc1nc(-c2ccc(C3N(C)c4ccc(F)cc4C(=O)N3c3ccccc3)s2)cs1` (stereo not drawn), the IC50 in data set [22] was 25 nM.
As for `Cc1nc(-c2ccc(C3Nc4ccc(C#N)cc4C(=O)N3c3ccccc3)s2)cs1` (stereo not drawn), in data set [1], the “STX5 displacement from Golgi (active/inactive call)” value was “Active”. In addition, the outcome in data set [2], in [3], in [24] and in [21] was Active. Also, the Activity result in data set [4], in [5], in [6], in data set [7], in data set [8] and in [9] was “Toxic” in each case. In addition, the Activity result was “Toxic” in [10]; “Toxic” in [11]; “Non-Toxic” in data set [13]; “Non-Toxic” in data set [14]; “Non-Toxic” in data set [15]; “Non-Toxic” in data set [16]. For the same molecule, the Activity result in data set [17], in data set [18], in data set [19] and in data set [20] was “Non-Toxic” throughout. In [23], the result was inactive. Moreover, the IC50 in data set [22] was found to be 96.3 nM.
As for `Cc1nc(-c2ccc(C3N(C)c4ccccc4C(=O)N3c3ccccc3)s2)cs1` (stereo not drawn), the IC50 in data set [22] was 386 nM.

The values above are taken from ChEMBL document CHEMBL4665637, “Inhibition of diverse opportunistic viruses by structurally optimized retrograde trafficking inhibitors” (Bioorg Med Chem, 2019).
